Key:
[1] = tested on: Escherichia coli; assay: In vitro antimicrobial activity against Escherichia coli was evaluated by measuring the diameter of zone of inhibition; NS denotes no significant inhibition; format: functional, organism-based
In short: (§1)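 Disc diffusion on nutrient agar seeded with the bacterium: glass microfiber discs (0.6 cm) saturated with 0.2 mL of aqueous compound solutions at different concentrations; incubation at 37°C for 48 h; diameter of growth-inhibition zone read in millimetres.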

[2] = tested on: Pseudomonas aeruginosa; assay: In vitro antimicrobial activity against Pseudomonas aeruginosa was evaluated by measuring the diameter of zone of inhibition; NS denotes no significant inhibition; format: functional, organism-based; in short: as §1
[3] = tested on: Candida albicans; assay: In vitro antifungal activity against Candida albicans was evaluated by measuring the diameter of zone of inhibition; NS denotes no significant inhibition; format: functional, organism-based
In short: (§2)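 Disc diffusion: glass microfiber discs (0.6 cm) saturated with 0.2 mL of aqueous compound solutions at various concentrations, placed on malt extract agar seeded with the yeast; plates incubated at 28°C for 96 h; inhibition zone diameter measured in mm.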

[4] = tested on: Staphylococcus aureus; assay: In vitro antimicrobial activity against Staphylococcus aureus was evaluated by measuring the diameter of zone of inhibition; NS denotes no significant inhibition; format: functional, organism-based; in short: as §1
[5] = tested on: Escherichia coli; assay: In vitro antimicrobial activity against Escherichia coli was evaluated by measuring the diameter of zone of inhibition; format: functional; in short: as §1
[6] = tested on: Candida albicans; assay: In vitro antifungal activity against Candida albicans was evaluated by measuring the diameter of zone of inhibition; format: functional; in short: as §2
[7] = tested on: Staphylococcus aureus; assay: In vitro antimicrobial activity against Staphylococcus aureus was evaluated by measuring the diameter of zone of inhibition; format: functional; in short: as §1
[8] = tested on: Pseudomonas aeruginosa; assay: In vitro antimicrobial activity against Pseudomonas aeruginosa was evaluated by measuring the diameter of zone of inhibition; format: functional; in short: as §1

In the case of `Cc1c(C(=O)NNc2ccccc2)nnc2c3c(-c4ccccc4)c(-c4ccccc4)nnc3nn12`, the Inhibition [1] is reported as “No inhibition”, the Inhibition [2] is reported as “No inhibition” and the Inhibition [3] is reported as “No inhibition”. For the same molecule, the Inhibition [4] was “No inhibition”.
With `CCOC(=O)c1nnc2c3c(-c4ccccc4)c(-c4ccccc4)nnc3nn2c1C` the Inhibition [1] was “No inhibition”, the Inhibition [2] was “No inhibition” and the Inhibition [3] was “No inhibition”. For the same molecule, the Inhibition [4] was “No inhibition”.
In the case of `Cc1ccc(/C=N/NC(=O)c2nnc3c4c(-c5ccccc5)c(-c5ccccc5)nnc4nn3c2C)o1`, the Inhibition [1] is reported as “No inhibition”, the Inhibition [2] is reported as “No inhibition” and the Inhibition [3] is reported as “No inhibition”. For the same molecule, the Inhibition [4] was “No inhibition”.
In the case of `Cc1c(/C(=N/N)c2ccccc2)nnc2c3c(-c4ccccc4)c(-c4ccccc4)nnc3nn12`, the Inhibition [1] is reported as “No inhibition”, the Inhibition [2] is reported as “No inhibition” and the Inhibition [3] is reported as “No inhibition”. For the same molecule, the Inhibition [4] was “No inhibition”.
With `O=C(O)c1nnc2c3c(-c4ccccc4)c(-c4ccccc4)nnc3nn2c1-c1ccccc1` the Inhibition [1] was “No inhibition”, the Inhibition [2] was “No inhibition” and the Inhibition [3] was “No inhibition”. For the same molecule, the Inhibition [4] was “No inhibition”.
`Cc1c(C(=O)N/N=C/c2ccco2)nnc2c3c(-c4ccccc4)c(-c4ccccc4)nnc3nn12` was tested, and the Inhibition [5] was 2 mm.
With `Cc1c(C(=O)NNC(N)=O)nnc2c3c(-c4ccccc4)c(-c4ccccc4)nnc3nn12` the Inhibition [1] was “No inhibition”, the Inhibition [2] was “No inhibition” and the Inhibition [3] was “No inhibition”. For the same molecule, the Inhibition [4] was “No inhibition”.
With `Cc1ccc(/C=N/NC(=O)c2nnc3c4c(-c5ccccc5)c(-c5ccccc5)nnc4nn3c2C)s1` the Inhibition [6] was 2 mm.
In the case of `O=C(NNc1ccccc1)c1nnc2c3c(-c4ccccc4)c(-c4ccccc4)nnc3nn2c1-c1ccccc1`, the Inhibition [1] is reported as “No inhibition”, the Inhibition [2] is reported as “No inhibition” and the Inhibition [3] is reported as “No inhibition”. The Inhibition [4] was “No inhibition”.
With `Cc1c(C(=O)N/N=C/c2ccc[nH]2)nnc2c3c(-c4ccccc4)c(-c4ccccc4)nnc3nn12` the Inhibition [5] was 2 mm.
With `Cc1c(C(=O)N/N=C/c2cccn2C)nnc2c3c(-c4ccccc4)c(-c4ccccc4)nnc3nn12` the Inhibition [1] was “No inhibition”, the Inhibition [2] was “No inhibition” and the Inhibition [3] was “No inhibition”. For the same molecule, the Inhibition [4] was “No inhibition”.
`Cc1c(/C(=N/Nc2ccccc2)c2ccccc2)nnc2c3c(-c4ccccc4)c(-c4ccccc4)nnc3nn12` was tested, and the Inhibition [1] was “No inhibition”, the Inhibition [2] was “No inhibition” and the Inhibition [3] was “No inhibition”. For the same molecule, the Inhibition [4] was “No inhibition”.
`c1ccc(-c2nnc3nn4c(-c5ccccc5)cnnc4c3c2-c2ccccc2)cc1` was tested, and the Inhibition [1] was “No inhibition”, the Inhibition [2] was “No inhibition” and the Inhibition [3] was “No inhibition”. For the same molecule, the Inhibition [4] was “No inhibition”.
`Cc1cnnc2c3c(-c4ccccc4)c(-c4ccccc4)nnc3nn12` was tested, and the Inhibition [1] was “No inhibition”, the Inhibition [2] was “No inhibition” and the Inhibition [3] was “No inhibition”. For the same molecule, the Inhibition [4] was “No inhibition”.
For `Cc1c(C(=O)O)nnc2c3c(-c4ccccc4)c(-c4ccccc4)nnc3nn12`, the Inhibition [1] was “No inhibition”, the Inhibition [2] was “No inhibition” and the Inhibition [3] was “No inhibition”. For the same molecule, the Inhibition [4] was “No inhibition”.
`NNC(=O)c1nnc2c3c(-c4ccccc4)c(-c4ccccc4)nnc3nn2c1-c1ccccc1` was tested, and the Inhibition [1] was “No inhibition”, the Inhibition [2] was “No inhibition” and the Inhibition [3] was “No inhibition”. For the same molecule, the Inhibition [4] was “No inhibition”.
In the case of `Cc1c(C(=O)N/N=C/c2ccccc2)nnc2c3c(-c4ccccc4)c(-c4ccccc4)nnc3nn12`, the Inhibition [1] is reported as “No inhibition”, the Inhibition [2] is reported as “No inhibition” and the Inhibition [3] is reported as “No inhibition”. For the same molecule, the Inhibition [4] was “No inhibition”.
In the case of `Cc1c(C(=O)N/N=C/c2ccc(Cl)cc2)nnc2c3c(-c4ccccc4)c(-c4ccccc4)nnc3nn12`, the Inhibition [1] is reported as “No inhibition”, the Inhibition [2] is reported as “No inhibition” and the Inhibition [3] is reported as “No inhibition”. The Inhibition [4] was “No inhibition”.
Work on `COc1ccc(/C=N/NC(=O)c2nnc3c4c(-c5ccccc5)c(-c5ccccc5)nnc4nn3c2C)cc1` yielded an Inhibition [7] of 3 mm.
For `Cc1c(C(=O)N/N=C/c2ccc([N+](=O)[O-])cc2)nnc2c3c(-c4ccccc4)c(-c4ccccc4)nnc3nn12`, the Inhibition [5] was 5 mm.
`NC(=O)NNC(=O)c1nnc2c3c(-c4ccccc4)c(-c4ccccc4)nnc3nn2c1-c1ccccc1` was tested, and the Inhibition [1] was “No inhibition”, the Inhibition [2] was “No inhibition” and the Inhibition [3] was “No inhibition”. For the same molecule, the Inhibition [4] was “No inhibition”.
For `Cc1c(C(=O)N/N=C/c2cccs2)nnc2c3c(-c4ccccc4)c(-c4ccccc4)nnc3nn12`, the Inhibition [5] was 2 mm and the Inhibition [7] was 2 mm.
`Cc1c(/C(=N/NC(N)=O)c2ccccc2)nnc2c3c(-c4ccccc4)c(-c4ccccc4)nnc3nn12` was tested, and the Inhibition [5] was 3 mm, the Inhibition [7] was 4 mm and the Inhibition [8] was 2 mm.
`CC(=O)c1nnc2c3c(-c4ccccc4)c(-c4ccccc4)nnc3nn2c1C` showed an Inhibition [7] of 4 mm and an Inhibition [6] of 3 mm.
In the case of `C/C(=N\NC(N)=O)c1nnc2c3c(-c4ccccc4)c(-c4ccccc4)nnc3nn2c1C`, the Inhibition [1] is reported as “No inhibition”, the Inhibition [2] is reported as “No inhibition” and the Inhibition [3] is reported as “No inhibition”. For the same molecule, the Inhibition [4] was “No inhibition”.
For `Cc1c(C(=O)N/N=C/c2ccc3ccccc3c2)nnc2c3c(-c4ccccc4)c(-c4ccccc4)nnc3nn12`, the Inhibition [1] was “No inhibition”, the Inhibition [2] was “No inhibition” and the Inhibition [3] was “No inhibition”. For the same molecule, the Inhibition [4] was “No inhibition”.
For `CCOC(=O)c1nnc2c3c(-c4ccccc4)c(-c4ccccc4)nnc3nn2c1-c1ccccc1`, the Inhibition [1] was “No inhibition”, the Inhibition [2] was “No inhibition” and the Inhibition [3] was “No inhibition”. The Inhibition [4] was “No inhibition”.

Source: ChEMBL document CHEMBL1137886, “Pyridazine derivatives and related compounds. Part 13: Synthesis and antimicrobial activity of some pyridazino[3',4':3,4]pyrazolo[5,1-c]-1,2,4-triazines” (2004)
